Assay results: ChEMBL document CHEMBL4715728, “New bifunctional antioxidant/σ1 agonist ligands: Preliminary chemico-physical and biological evaluation” (Bioorg Med Chem, 2016)
Calls of active or inactive are those of the source. No cut-off for these calls is given here.

Key:
Mus musculus [1] = experiment: In vivo agonist activity at sigma 1 receptor in Swiss […] mouse assessed as modulation of morphine-induced analgesic effect by measuring tail flick latency at 1 mg/kg, ip measured after 90 mins by radiant heat tail-flick method; type: functional, organism-based
Mus musculus [2] = experiment: In vivo agonist activity at sigma 1 receptor in Swiss […] mouse assessed as modulation of morphine-induced analgesic effect by measuring tail flick latency at 1 mg/kg, ip preincubated for 45 mins followed by morphine treatment after 90 mins by radiant heat tail-flick method; type: functional, organism-based; conditions: time 135.0 min
[3] = Cytotoxicity against Sprague-Dawley rat Cerebral cortex neuron assessed as LDH activity at 1 uM incubated for 24 hrs by LDH assay (reference value: […]); type: tissue-based
Summary of the method: (§1)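 Primary fetal rat cortical neurons, matured 8 days on poly-D-lysine, exposed 24 h at 37 °C to compound (0.1–100 µM; DMSO 0.5% or water vehicle). LDH released into 100 µl culture medium was measured by kit as the rate of NAD+ reduction (absorbance increase at 490 nm). Positive control was mitomycin C. Four independent experiments.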

[4] = Cytotoxicity against Sprague-Dawley rat Cerebral cortex neuron assessed as LDH activity at 25 uM incubated for 24 hrs by LDH assay (reference value: […]); type: tissue-based; summary of the method: as §1
[5] = Antioxidant activity in Sprague-Dawley rat Cerebral cortex neuron assessed as total oxidative stress level by measuring H2O2 equivalents at 1 uM after 24 hrs (reference value: 2.3 +/- 0.3 umol/L); type: functional
Summary of the method: (§2)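 Primary cerebral cortex neurons from rat fetuses, grown on poly-D-lysine in neurobasal medium with fetal calf serum (5% CO2, 37 °C), tested after 8 days in culture. Compounds in DMSO (0.5%) or sterile water were added and incubated 24 h at 37 °C. Cells were washed in ice-cold PBS and homogenized in 0.9% saline. Intracellular TAC (Trolox equiv.) and TOS (H2O2 equiv.) were read by kit. Ascorbic acid 10 µM (TAC) and H2O2 25 µM (TOS) served as positive controls. Four independent experiments.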

[6] = Antioxidant activity in Sprague-Dawley rat Cerebral cortex neuron assessed as total oxidative stress level by measuring H2O2 equivalents at 10 uM after 24 hrs (reference value: 2.3 +/- 0.3 umol/L); type: functional; summary of the method: as §2
[7] = Antioxidant activity in Sprague-Dawley rat Cerebral cortex neuron assessed as total oxidative stress level by measuring H2O2 equivalents at 25 uM after 24 hrs (reference value: 2.3 +/- 0.3 umol/L); type: functional; summary of the method: as §2
[8] = Antioxidant activity in Sprague-Dawley rat Cerebral cortex neuron assessed as total oxidative stress level by measuring H2O2 equivalents at 50 uM after 24 hrs (reference value: 2.3 +/- 0.3 umol/L); type: functional; summary of the method: as §2
[9] = Antioxidant activity in Sprague-Dawley rat Cerebral cortex neuron assessed as total oxidative stress level by measuring H2O2 equivalents at 100 uM after 24 hrs (reference value: 2.3 +/- 0.3 umol/L); type: functional; summary of the method: as §2
[10] = Stability of compound in human plasma assessed as half life by HPLC-UV assay; type: ADME, cell-free
Summary of the method: (§3)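 Citrated human or rat plasma diluted to 80% with 0.02 M phosphate buffer pH 7.4, 37 °C with shaking. Compound added from a 1 mg/ml acetonitrile stock. Aliquots deproteinized with 0.01 M HCl in methanol, centrifuged, and analyzed by HPLC-UV (C8 column, KH2PO4/methanol pH 2.5, 220 nm). Remaining intact compound plotted against time. Three experiments.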

[11] = Stability of compound in fasted state stimulated intestinal fluid at pH 1.3 assessed as rate of compound hydrolysis in presence of 10 mg/ml pepsin by HPLC-UV assay; type: ADME; conditions: isolated protein
Summary of the method: (§4)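 HCl buffer with pepsin or phosphate buffer with pancreatin (10 or 40 mg/ml), preincubated at 37 °C. Drug stock (50 µM in ethanol/fasted state intestinal fluid 1:9) added and shaken at 37 °C, 650 rpm. Samples quenched with ice-cold acetonitrile containing 0.5% formic acid, centrifuged at 2 °C, and the supernatant assayed by HPLC-UV. Three experiments.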

[12] = Stability of compound in fasted state stimulated intestinal fluid at pH 7.4 assessed as rate of compound hydrolysis in presence of 10 mg/ml pancreatin by HPLC-UV assay; type: ADME; conditions: simulated gi fluid; summary of the method: as §4
[13] = Stability of compound in fasted state stimulated intestinal fluid at pH 7.4 assessed as rate of compound hydrolysis in presence of 40 mg/ml pancreatin by HPLC-UV assay; type: ADME; conditions: simulated gi fluid; summary of the method: as §4
[14] = target: Sigma non-opioid intracellular receptor 1 (Cavia porcellus, UniProt Q60492); experiment: Displacement of [3H]-(+)-pentazocine from sigma1 receptor in guinea pig brain membrane incubated for 150 mins by liquid scintillation counting method; type: cell membranes
Summary of the method: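 Guinea pig brain membranes (500 µg protein) in 50 mM Tris-HCl pH 7.4 with 3 nM [3H]-(+)-pentazocine. […] Incubated 150 min at 37 °C, then filtered on PEI-soaked GF/B filters and counted by scintillation. Ki obtained by EBDA/LIGAND; three determinations.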

[15] = Displacement of [3H]-DTG from Sigma 2 receptor in guinea pig brain membrane incubated for 120 mins in presence of sigma1 blocker (+)-SKF-10047 by liquid scintillation counting method; type: cell membranes, Cavia porcellus
Cavia porcellus = species on record: Cavia porcellus; experiment: Selectivity ratio of Ki for displacement of [3H]-DTG from sigma2 receptor in guinea pig brain membrane to Ki for displacement of [3H]-(+)-pentazocine from sigma1 receptor in guinea pig brain membrane; type: cell membranes
[16] = Stability of compound in rat plasma assessed as rate of compound hydrolysis by HPLC-UV assay; type: ADME, cell-free; summary of the method: as §3

Sequence of Sigma non-opioid intracellular receptor 1 (Q60492 whole entry): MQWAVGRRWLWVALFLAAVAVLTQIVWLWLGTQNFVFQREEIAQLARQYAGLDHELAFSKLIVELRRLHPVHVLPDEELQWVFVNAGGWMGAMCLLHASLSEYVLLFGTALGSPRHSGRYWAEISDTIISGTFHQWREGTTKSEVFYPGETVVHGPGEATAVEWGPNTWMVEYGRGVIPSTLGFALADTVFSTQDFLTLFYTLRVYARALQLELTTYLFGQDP

Row | SMILES | Activity (Mus musculus [1]) | Activity (Mus musculus [2]) | Activity [3] [mU/ml] | Activity [4] [mU/ml] | Activity [5] [µmol/L] | Activity [6] [µmol/L] | Activity [7] [µmol/L] | Activity [8] [µmol/L] | Activity [9] [µmol/L] | half-life [10] [h] | Drug degradation [11] [h⁻¹] | Drug degradation [12] [h⁻¹] | Drug degradation [13] [h⁻¹] | Ki [14] [µM] | Ki [15] [µM] | Ratio Ki (Cavia porcellus) | Drug degradation [16] [h⁻¹]
1 | O=C(CCCCC1CCSS1)OC1CCN(Cc2ccccc2)CC1 (stereo not drawn) | inactive | Active | 0.26 | 0.32 | 0.5 | 0.4 | 0.5 | 0.4 | 0.5 | 0.43 | 0.028 | 2.389 | 7.615 |  |  |  | 
2 | O=C(CCCCC1CCSS1)N1CCN(Cc2ccccc2)CC1 (stereo not drawn) | inactive | Active | 0.32 | 0.32 | 0.5 | 0.4 | 0.5 | 0.5 | 0.5 | 1.76 | 0.01 | 0.031 | 0.072 |  |  |  | 
3 | O=C(CCCCC1CCSS1)OC1CCN(Cc2ccc(F)cc2)CC1 (stereo not drawn) | inactive | Active | 0.3 | 0.3 | 0.4 | 0.4 | 0.4 | 0.5 | 0.5 | 0.81 | 0.184 |  |  | 0.0041 | 6.5 | 1580 | 1.238
4 | COc1ccc(CN2CCN(C(=O)CCCCC3CCSS3)CC2)cc1 (stereo not drawn) |  |  | 0.3 | 0.29 | 0.5 | 0.5 | 0.5 | 0.5 | 0.5 | 5.28 | 0.006 | 0.011 | 0.017 | 0.0057 | 2.46 | 432 | 0.168
5 | COc1ccc(CN2CCC(OC(=O)CCCCC3CCSS3)CC2)cc1 (stereo not drawn) |  |  | 0.29 | 0.32 | 0.4 | 0.4 | 0.5 | 0.5 | 0.5 | 0.61 | 0.018 | 0.249 | 0.245 | 0.0031 | 1.5 | 484 | 1.506
6 | O=C(CCCCC1CCSS1)N1CCN(Cc2ccc(F)cc2)CC1 (stereo not drawn) | inactive | Active | 0.28 | 0.32 | 0.5 | 0.4 | 0.5 | 0.5 | 0.5 | 4.21 | 0.007 | 0.009 | 0.021 | 0.0029 | 1.3 | 448 | 0.237
